Test results taken from ChEMBL document CHEMBL3352487, “Synthesis, antibacterial activity, and biological evaluation of formyl hydroxyamino derivatives as novel potent peptide deformylase inhibitors against drug-resistant bacteria” (Eur J Med Chem, 2014).
Converted amounts (≈) assume the structure as drawn.

Assays:
Format in all cases: functional
[1] = system: Staphylococcus aureus; experiment: Antimicrobial activity against Staphylococcus aureus after 24 hrs by broth microdilution method
How it was run: (§1)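 Broth microdilution following NCCLS M7-A4; ATCC strains and clinical isolates from a provincial hospital.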

[2] = system: Staphylococcus aureus; experiment: Antimicrobial activity against methicillin-susceptible Staphylococcus aureus after 24 hrs by broth microdilution method; how it was run: as §1
[3] = system: Staphylococcus aureus; experiment: Antimicrobial activity against methicillin-resistant Staphylococcus aureus after 24 hrs by broth microdilution method
How it was run: (§2)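 Broth microdilution following NCCLS M7-A4, using ATCC strains and clinical isolates from a provincial hospital.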

[4] = system: Staphylococcus epidermidis; experiment: Antimicrobial activity against Staphylococcus epidermidis after 24 hrs by broth microdilution method; how it was run: as §1
[5] = system: Escherichia coli; experiment: Antimicrobial activity against Escherichia coli isolate 1 after 24 hrs by broth microdilution method; details: isolate 1, 24 h; how it was run: as §1
[6] = system: Escherichia coli; experiment: Antimicrobial activity against Escherichia coli isolate 2 after 24 hrs by broth microdilution method; details: isolate 2, 24 h; how it was run: as §1
[7] = system: Staphylococcus epidermidis; experiment: Antimicrobial activity against methicillin-resistant Staphylococcus epidermidis after 24 hrs by broth microdilution method; how it was run: as §2
[8] = system: Staphylococcus epidermidis; experiment: Antimicrobial activity against methicillin-susceptible Staphylococcus epidermidis after 24 hrs by broth microdilution method; how it was run: as §1
[9] = system: Enterococcus faecalis; experiment: Antimicrobial activity against Enterococcus faecalis after 24 hrs by broth microdilution method; how it was run: as §1
[10] = system: Moraxella catarrhalis; experiment: Antimicrobial activity against Moraxella catarrhalis after 24 hrs by broth microdilution method; how it was run: as §1
[11] = system: Streptococcus pneumoniae; experiment: Antimicrobial activity against penicillin-resistant Streptococcus pneumoniae after 24 hrs by broth microdilution method; how it was run: as §2

Row | SMILES | MIC [1] [µg/mL] | MIC [2] [µg/mL] | MIC [3] [µg/mL] | MIC [4] [µg/mL] | MIC [5] [µg/mL] | MIC [6] [µg/mL] | MIC [7] [µg/mL] | MIC [8] [µg/mL] | MIC [9] [µg/mL] | MIC [10] [µg/mL] | MIC [11] [µg/mL]
1 | CCCC[C@H](CN(O)C=O)C(=O)N1CC=C[C@H]1C(=O)Nc1ccccn1 | 0.125 (≈ 0.347 µM) | 1 (≈ 2.77 µM) | 0.125 (≈ 0.347 µM) | 0.5 (≈ 1.39 µM) | > 64 | 32 (≈ 88.8 µM) | – | – | – | – | –
2 | CCCC[C@H](CN(O)C=O)C(=O)N1CC=C[C@H]1C(=O)N1CCOCC1 | > 64 | > 64 | 32 (≈ 90.5 µM) | > 64 | > 64 | > 64 | – | – | – | – | –
3 | CCCC[C@H](CN(O)C=O)C(=O)N1CC=C[C@H]1C(=O)NC1CC1 | 64 (≈ 198 µM) | 32 (≈ 99 µM) | 2 (≈ 6.18 µM) | 4 (≈ 12.4 µM) | 64 (≈ 198 µM) | 32 (≈ 99 µM) | – | – | – | – | –
4 | CCCC[C@H](CN(O)C=O)C(=O)N1CC=C[C@H]1C(=O)Nc1ccc(Cl)cc1 | 8 (≈ 20.3 µM) | 2 (≈ 5.08 µM) | 1 (≈ 2.54 µM) | 4 (≈ 10.2 µM) | > 64 | > 64 | – | – | – | – | –
5 | CCCC[C@H](CN(O)C=O)C(=O)N1CC=C[C@H]1C(=O)Nc1ccccc1Br | 32 (≈ 73 µM) | 4 (≈ 9.13 µM) | 1 (≈ 2.28 µM) | 8 (≈ 18.3 µM) | > 64 | > 64 | – | – | – | – | –
6 | CCCC[C@H](CN(O)C=O)C(=O)N1CC=C[C@H]1C(=O)Nc1cccc(Br)c1 | 8 (≈ 18.3 µM) | 1 (≈ 2.28 µM) | 0.125 (≈ 0.285 µM) | 1 (≈ 2.28 µM) | 64 (≈ 146 µM) | 16 (≈ 36.5 µM) | – | – | – | – | –
7 | CCCC[C@H](CN(O)C=O)C(=O)N1CC=C[C@H]1C(=O)Nc1ccc(Br)cc1 | 4 (≈ 9.13 µM) | 1 (≈ 2.28 µM) | 0.5 (≈ 1.14 µM) | 2 (≈ 4.56 µM) | > 64 | > 64 | – | – | – | – | –
8 | CCCC[C@H](CN(O)C=O)C(=O)N1CC=C[C@H]1C(=O)Nc1ccccc1Cl | 0.5 (≈ 1.27 µM) | 2 (≈ 5.08 µM) | 0.25 (≈ 0.635 µM) | 1 (≈ 2.54 µM) | > 64 | 64 (≈ 162 µM) | – | – | – | – | –
9 | CCCC[C@H](CN(O)C=O)C(=O)N1CC=C[C@H]1C(=O)Nc1ccc(F)cc1 | 2 (≈ 5.3 µM) | 2 (≈ 5.3 µM) | 1 (≈ 2.65 µM) | 4 (≈ 10.6 µM) | > 64 | 64 (≈ 170 µM) | – | – | – | – | –
10 | CCCC[C@H](CN(O)C=O)C(=O)N1CC=C[C@H]1C(=O)Nc1ccc([N+](=O)[O-])cc1 | 0.5 (≈ 1.24 µM) | 2 (≈ 4.95 µM) | 0.5 (≈ 1.24 µM) | 0.5 (≈ 1.24 µM) | > 64 | 32 (≈ 79.1 µM) | – | – | – | – | –
11 | CCCC[C@H](CN(O)C=O)C(=O)N1CC=C[C@H]1C(=O)Nc1ccc(OC)cc1 | 0.5 (≈ 1.28 µM) | 2 (≈ 5.14 µM) | 1 (≈ 2.57 µM) | 2 (≈ 5.14 µM) | > 64 | > 64 | – | – | – | – | –
12 | CCCC[C@H](CN(O)C=O)C(=O)N1CC=C[C@H]1C(=O)Nc1nnc(C(F)(F)F)s1 | 32 (≈ 73.5 µM) | 16 (≈ 36.7 µM) | 8 (≈ 18.4 µM) | 16 (≈ 36.7 µM) | > 64 | > 64 | – | – | – | – | –
13 | CCCC[C@H](CN(O)C=O)C(=O)N1CC=C[C@H]1C(=O)N[C@@H](C)c1ccccc1 | 4 (≈ 10.3 µM) | 16 (≈ 41.3 µM) | 8 (≈ 20.6 µM) | 8 (≈ 20.6 µM) | > 64 | > 64 | – | – | – | – | –
14 | CCCC[C@H](CN(O)C=O)C(=O)N1CC=C[C@H]1C(=O)N[C@H](C)c1ccccc1 | 4 (≈ 10.3 µM) | 16 (≈ 41.3 µM) | 2 (≈ 5.16 µM) | 4 (≈ 10.3 µM) | > 64 | > 64 | – | – | – | – | –
15 | CCCC[C@H](CN(O)C=O)C(=O)N1CC=C[C@H]1C(=O)Nc1ccccc1 | 4 (≈ 11.1 µM) | 8 (≈ 22.3 µM) | 1 (≈ 2.78 µM) | 2 (≈ 5.56 µM) | > 64 | 64 (≈ 178 µM) | – | – | – | – | –
16 | C=C1C[C@@H](C(=O)N2CCOCC2)N(C(=O)[C@H](CCCC)CN(O)C=O)C1 | 4 (≈ 10.9 µM) | 64 (≈ 174 µM) | 4 (≈ 10.9 µM) | 8 (≈ 21.8 µM) | > 64 | > 64 | – | – | – | – | –
17 | C=C1C[C@@H](C(=O)Nc2ccccc2)N(C(=O)[C@H](CCCC)CN(O)C=O)C1 | 1 (≈ 2.68 µM) | 4 (≈ 10.7 µM) | 0.5 (≈ 1.34 µM) | 1 (≈ 2.68 µM) | 64 (≈ 171 µM) | > 64 | – | – | – | – | –
18 | C=C1C[C@@H](C(=O)Nc2ccc(F)cc2)N(C(=O)[C@H](CCCC)CN(O)C=O)C1 | 0.5 (≈ 1.28 µM) | 2 (≈ 5.11 µM) | 0.25 (≈ 0.639 µM) | 0.5 (≈ 1.28 µM) | 64 (≈ 163 µM) | 64 (≈ 163 µM) | – | – | – | – | –
19 | C=C1C[C@@H](C(=O)Nc2ccc(F)c[n+]2[O-])N(C(=O)[C@H](CCCC)CN(O)C=O)C1 | 1 (≈ 2.45 µM) | 4 (≈ 9.79 µM) | 0.5 (≈ 1.22 µM) | 1 (≈ 2.45 µM) | > 64 | > 64 | – | – | – | – | –
20 | O=CN(O)C[C@@H](CC1CCCC1)C(=O)N1CC=C[C@H]1C(=O)N1CCOCC1 | 64 (≈ 169 µM) | 64 (≈ 169 µM) | 32 (≈ 84.3 µM) | 64 (≈ 169 µM) | > 64 | > 64 | – | – | – | – | –
21 | C[C@H](NC(=O)[C@@H]1C=CCN1C(=O)[C@H](CC1CCCC1)CN(O)C=O)c1ccccc1 | 4 (≈ 9.67 µM) | 16 (≈ 38.7 µM) | 4 (≈ 9.67 µM) | 8 (≈ 19.3 µM) | > 64 | > 64 | – | – | – | – | –
22 | O=CN(O)C[C@@H](CC1CCCC1)C(=O)N1CC=C[C@H]1C(=O)Nc1ccc(F)cn1 | 0.25 (≈ 0.618 µM) | 0.5 (≈ 1.24 µM) | 0.125 (≈ 0.309 µM) | 0.125 (≈ 0.309 µM) | 32 (≈ 79.1 µM) | 16 (≈ 39.6 µM) | – | – | – | – | –
23 | CCCC[C@H](CN(O)C=O)C(=O)N1C[C@@H](F)C[C@H]1C(=O)Nc1ncc(C)s1 | 8 (≈ 20 µM) | 8 (≈ 20 µM) | 8 (≈ 20 µM) | – | – | – | 8 (≈ 20 µM) | 4 (≈ 9.99 µM) | > 16 | 0.25 (≈ 0.624 µM) | 0.06 (≈ 0.15 µM)
24 | CCCC[C@H](CN(O)C=O)C(=O)N1C[C@@H](F)C[C@H]1C(=O)Nc1ccc(F)c[n+]1[O-] | 4 (≈ 9.65 µM) | 4 (≈ 9.65 µM) | 4 (≈ 9.65 µM) | – | – | – | 16 (≈ 38.6 µM) | 4 (≈ 9.65 µM) | > 16 | 0.25 (≈ 0.603 µM) | 0.06 (≈ 0.145 µM)
25 | CCCC[C@H](CN(O)C=O)C(=O)N1[C@H](C(=O)Nc2ncc(C)s2)C[C@H]2CCCC[C@@H]21 | 8 (≈ 18.3 µM) | 8 (≈ 18.3 µM) | 8 (≈ 18.3 µM) | – | – | – | 16 (≈ 36.6 µM) | 0.5 (≈ 1.15 µM) | > 16 | 0.03 (≈ 0.0687 µM) | 0.03 (≈ 0.0687 µM)
26 | CCCC[C@H](CN(O)C=O)C(=O)N1[C@H](C(=O)Nc2ccc(C)cn2)C[C@H]2CCCC[C@@H]21 | 8 (≈ 18.6 µM) | 8 (≈ 18.6 µM) | 4 (≈ 9.29 µM) | – | – | – | 16 (≈ 37.2 µM) | 0.5 (≈ 1.16 µM) | > 16 | 0.03 (≈ 0.0697 µM) | 0.03 (≈ 0.0697 µM)
27 | O=C(O)c1cn(C2CC2)c2cc(N3CCNCC3)c(F)cc2c1=O [CIPROFLOXACIN] | 0.5 (≈ 1.51 µM) | 0.5 (≈ 1.51 µM) | 1 (≈ 3.02 µM) | 0.25 (≈ 0.754 µM) | < 0.0312 | < 0.0312 | – | – | – | – | –
28 | CC1(C)S[C@@H]2[C@H](NC(=O)Cc3ccccc3)C(=O)N2[C@H]1C(=O)O [PENICILLIN G] | 0.0625 (≈ 0.187 µM) | 1 (≈ 2.99 µM) | 64 (≈ 191 µM) | 2 (≈ 5.98 µM) | > 64 | > 64 | – | – | – | – | –
29 | CN[C@H](CC(C)C)C(=O)N[C@H]1C(=O)N[C@@H](CC(N)=O)C(=O)N[C@H]2C(=O)N[C@H]3C(=O)N[C@H](C(=O)N[C@H](C(=O)O)c4cc(O)cc(O)c4-c4cc3ccc4O)[C@H](O)c3ccc(c(Cl)c3)Oc3cc2cc(c3O[C@@H]2O[C@H](CO)[C@@H](O)[C@H](O)[C@H]2O[C@H]2C[C@](C)(N)[C@H](O)[C@H](C)O2)Oc2ccc(cc2Cl)[C@H]1O [VANCOMYCIN] | – | – | – | – | > 64 | > 64 | – | – | – | – | –
